MsrA act = bovine methionine sulfoxide reductase A activation | purified bovine MsrA, absorbance read-out | activation, % at 10.6 µM | 360,000 compounds, 0.3% hits | AID 602163; in the data active = activation above about 7.5%;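 note: 0% = vehicle and 100% = reference activator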
VIM-2 inhibitor = inhibitors of Pseudomonas aeruginosa VIM-2 metallo-beta-lactamase; AID 1527; inhibition, % at 5.6 µM; purified VIM-2, nitrocefin hydrolysis, epi-absorbance fluorescence; 290,000 compounds, 0.89% hits;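 active = inhibition above the mean of all tested compounds plus 3 SD, cutoff set per screening run, cut at about 7.5% in these data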;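 note: red hydrolysis product quenches plate fluorescence so inhibitors raise well fluorescence; 0% = enzyme with DMSO and 100% = DMSO without enzyme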
PKA-R1A act = activators of PKA-R1A complex. activation, % at 11.4 µM. P00514+P68181. 340,000 compounds, 0.083% hits. PKA-R1A dissociation, Cy5-IP20 fluorescence polarization; scaled: DMSO 0%, 113 µM cGMP 100%;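 active = percent activation above the mean of all tested compounds plus 3 SD, cut at about 19% in these data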;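 note: higher means more PKAc released from R1A so a rise in polarization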
IMP-1 inh-1 = blocks Pseudomonas aeruginosa IMP-1 metallo-beta-lactamase | purified IMP-1, nitrocefin hydrolysis, epi-absorbance fluorescence | inhibition, % at 5.6 µM | 290,000 compounds, 0.45% hits | AID 1556;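 active = inhibition above the mean plus 3 SD of all compounds in the same screening run, cut at about 4.5% in these data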;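 note: 0% = IMP-1 with DMSO and 100% = DMSO wells lacking enzyme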
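System – purified recombinant IMP-1 beta-lactamase · Input – IMP-1 dispensed at 0.2 nM · Timing – 15 min preincubation plus 25 min reaction at 25 °C · Signal – Epi-absorbance fluorescence, 480 nm excitation, 530 nm emission · Measure – percent IMP-1 inhibition derived from blank-referenced optical density · Controls – Enzyme-plus-DMSO low control, enzyme-free DMSO high control · Replication – singlicate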
PKA-R2B activ = activators of human PKA-R2B complex. activation, % at 11.4 µM. AID 504700. 340,000 compounds, 0.079% hits. P22694+P31323. PKA-R2B holoenzyme dissociation, Cy5-IP20 fluorescence polarization; R2B truncated from residue 108, S112A mutant; 0% DMSO only, 100% 113 µM cGMP;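 active = activation above a cutoff set at the mean over all compounds plus 3 SD, cut at about 18% in these data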;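 note: higher means more holoenzyme dissociation and a rise in polarization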
Target sequence (P31323 whole entry, looked up, other chains not shown, the tested form may be a part): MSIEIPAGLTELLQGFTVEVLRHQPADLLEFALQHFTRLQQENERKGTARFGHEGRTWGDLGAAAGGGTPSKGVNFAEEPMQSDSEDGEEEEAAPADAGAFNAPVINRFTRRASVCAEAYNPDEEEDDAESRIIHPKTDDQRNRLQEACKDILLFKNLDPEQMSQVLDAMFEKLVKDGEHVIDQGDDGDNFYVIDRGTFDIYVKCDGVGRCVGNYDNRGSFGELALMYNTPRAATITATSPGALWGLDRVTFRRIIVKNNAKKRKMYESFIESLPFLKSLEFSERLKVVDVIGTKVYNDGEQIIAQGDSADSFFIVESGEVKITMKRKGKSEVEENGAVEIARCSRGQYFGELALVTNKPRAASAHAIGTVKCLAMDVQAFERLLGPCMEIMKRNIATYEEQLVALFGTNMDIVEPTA
MsrA inhibitor = inhibits bovine methionine sulfoxide reductase A | inhibition, % at 15.5 µM | 360,000 compounds, 0.75% hits | AID 651718 | purified bovine MsrA, absorbance read-out; in the data active = inhibition above about 4.5%;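 note: 0% = vehicle wells with enzyme and 100% = reference inhibitor wells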
IMP-1 inh-2 = blocks IMP-1 metallo-beta-lactamase in VIM-2 selectivity screen. shares compounds with VIM-2 inhibitor. purified IMP-1, nitrocefin hydrolysis, epi-absorbance fluorescence. inhibition, % at 5.6 µM. 1,300 tested, under 10 active. AID 1856; call rule not given here;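 note: 0% = enzyme with vehicle and 100% = vehicle without enzyme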
VIM-2 FRET inh = counter-screen for VIM-2 inhibitors: epi-absorbance artifacts via FRET; shares compounds with VIM-2 inhibitor; purified VIM-2, CCF2 FRET substrate hydrolysis; inhibition, % at 5.6 µM; 1,300 compounds, 23% hits; AID 1857;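 active = inhibition above the mean of all tested compounds plus 3 SD, cut at about 19% in these data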;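 note: 0% = VIM-2 plus DMSO and 100% = no enzyme wells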
TEM-1 inh = selectivity counter-screen for VIM-2 inhibitors: E. coli TEM-1 inhibitors; shares compounds with VIM-2 inhibitor; Purified TEM-1, nitrocefin hydrolysis, epi-absorbance fluorescence; inhibition, % at 5.6 µM; 1,300 compounds, 3% hits;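 active = inhibition above that campaign's mean inhibition plus 3 SD, cut at about 0.46% in these data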;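 note: 0% = TEM-1 with DMSO and 100% = TEM-1 with 100 µM potassium clavulanate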
Target sequence (P62593 whole entry, looked up): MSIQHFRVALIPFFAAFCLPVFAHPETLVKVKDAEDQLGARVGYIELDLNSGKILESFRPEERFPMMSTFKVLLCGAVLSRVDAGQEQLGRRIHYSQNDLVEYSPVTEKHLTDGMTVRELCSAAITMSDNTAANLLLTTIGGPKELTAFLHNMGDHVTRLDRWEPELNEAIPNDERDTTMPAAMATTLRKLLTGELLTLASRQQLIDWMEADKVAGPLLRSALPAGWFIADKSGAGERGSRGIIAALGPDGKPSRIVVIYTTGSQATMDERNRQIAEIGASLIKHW
VIM-2 confirm 2 = confirmation of P. aeruginosa VIM-2 metallo-beta-lactamase inhibitors | shares compounds with VIM-2 inhibitor | purified VIM-2, nitrocefin hydrolysis, epi-absorbance | inhibition, % at 5.6 µM | 1,300 compounds, 96% hits | AID 2187;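 active = inhibition of the VIM-2 beta-lactamase enzyme above about 11% from the earlier first-round screen, limit read from the data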;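 note: 0% = VIM-2 with DMSO and 100% = buffer wells without enzyme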
* marks the source's active call; other numbers are inactive results; x = not tested or not shown. Rows were chosen to be rich in hits. Some 2.1% of all compounds tested hit in one or more screens of this group.

SMILES	MsrA act	VIM-2 inhibitor	PKA-R1A act	IMP-1 inh-1	PKA-R2B activ	MsrA inhibitor	IMP-1 inh-2	VIM-2 FRET inh	TEM-1 inh	VIM-2 confirm 2
O=C(CN1CCSC1=O)N1CCN(S(=O)(=O)c2ccc(F)cc2)CC1	-4.3	x	-0.1	x	2.7	-0.5	x	x	x	x
O=C(OCC1CCNCC1)c1ccc(F)cc1	-2.5	x	-0.1	x	-9.3	-0.8	x	x	x	x
O=C1c2cccc(O)c2C(=O)c2c(O)cccc21	x	1.8	x	-2.5	x	x	x	x	x	x
Cc1ccc(NC(=O)CN(C)C(=O)c2cc(-c3ccccc3)nn2-c2ccccc2)cc1	-1.2	x	1.8	x	-2.6	-1.6	x	x	x	x
O=C(N/N=C/c1ccc(-c2ccccc2[N+](=O)[O-])o1)c1cncc(Br)c1	-4.8	-3.4	-8.5	1.0	-8.6	3.8	x	x	x	x
CC(NS(=O)(=O)c1ccc2c(c1)C(=O)c1cc(S(=O)(=O)NC(C)C(=O)O)ccc1-2)C(=O)O (stereo unspecified)	1.8	18.5*	-8.4	-1.6	-4.9	1.6	-3.0	20.6*	-5.6	19.3*
Cc1ccc(S(=O)(=O)N2CCC(C(=O)Nc3ccccc3N3CCCC3)CC2)cc1C	-3.6	x	0.5	x	-13.0	-0.1	x	x	x	x
C[C@H]1CNC(=O)c2c(C(=O)N3CCN(c4ccccc4)CC3)ncn21	x	x	x	x	x	-0.2	x	x	x	x
Cc1ccc(-c2nn3c(C)nnc3c3ccccc23)cc1S(=O)(=O)NCCO	-1.4	29.8*	-5.7	-3.7	-2.7	1.0	-3.2	3.3	-5.9	37.4*
COC(=O)C1=C(C)N(C)C(=NCC2CC2)NC1CCc1ccccc1 (stereo unspecified)	x	x	x	x	x	-1.4	x	x	x	x
COCCN(C(=O)COC(=O)C1CC(=O)N(c2ccc(C)cc2)C1)c1c(N)n(Cc2ccccc2)c(=O)[nH]c1=O (stereo unspecified)	-2.5	x	14.1	x	7.7	-0.4	x	x	x	x
Cc1c(C)c2c(OCC(=O)N[C@@H](Cc3ccccc3)C(=O)O)cc3c(c2oc1=O)CCC(C)(C)O3	-11.0	40.4*	-6.5	0.0	-8.0	2.9	-3.0	68.1*	-6.3	45.8*
COc1ccc(N2C(=O)CC(Sc3ncccc3C(=O)O)C2=O)cc1 (stereo unspecified)	-1.4	-0.3	2.5	-3.0	3.6	-0.8	x	x	x	x
CC1=C(C(=O)O)N2C(=O)C(NC(=O)c3nn(C)cc3[N+](=O)[O-])C2SC1 (stereo unspecified)	-2.0	15.4*	x	-0.2	x	-0.2	-3.0	33.4*	-4.7	21.1*
O=C1CSC(c2cccs2)N1c1nncs1 (stereo unspecified)	x	x	x	x	x	-0.4	x	x	x	x
Cc1cc(-c2nn3c(-c4ccccc4)nnc3s2)c2ccccc2n1	-8.1	12.7*	-20.2	-3.9	7.8	-0.2	-2.6	10.3	-3.9	35.4*
COC(=O)[C@]12C[C@H](CC(=O)N3CCSCC3)C(=O)N(Cc3ccccc3)C1=C[C@H](C1CCCC1)O[C@@H]2C	x	x	x	x	x	0.9	x	x	x	x
CS(=O)(=O)N1CCN(c2ccc(NC(=O)c3ccc(-c4ccc(Cl)cc4)o3)cc2)CC1	-14.9	-5.0	8.8	0.2	9.0	-1.0	x	x	x	x
CCOc1ccc(CCNC(=O)c2ccc(=O)[nH]c2)cc1OCC	-2.3	26.7*	-3.8	-2.5	6.0	-0.1	-2.4	-3.9	-1.2	2.2
CN1CCN(c2ccc(NC(=O)c3ccc(-c4cccc([N+](=O)[O-])c4)o3)cc2)CC1	-2.9	42.3*	3.7	-1.0	-3.2	1.3	-2.2	-3.7	-8.2	64.0*
Cc1cc(C)cc(OCC(=O)OC/C(O)=C(\C#N)c2nc3ccccc3[nH]2)c1	-3.7	13.9*	-5.4	1.2	10.2	-1.4	-2.8	-8.4	-4.1	5.3
CC1=CC(=O)C(C(C)C)=C/C1=C(\c1cc(C(C)C)c(OP(=O)(O)O)cc1C)c1ccccc1C(=O)O	-5.1	18.4*	-1.8	-1.8	-4.1	-0.2	-2.0	31.7*	-3.4	25.2*
Cc1ccccc1C(=O)c1cccn1CC(=O)O	-4.4	38.2*	-9.4	-2.8	4.5	0.8	-1.8	56.9*	1.3*	42.6*
CCOc1cc(C2C(C#N)=C(N)Oc3n[nH]c(CC)c32)ccc1OCCN1CCOCC1 (stereo unspecified)	-1.3	12.9*	-7.0	-1.8	-4.8	-0.2	-2.4	2.4	-5.0	8.3*
COc1ccc2nc(-c3ccc(N)cc3)[nH]c2c1	-4.2	-3.7	-6.5	-3.5	-5.9	3.7	x	x	x	x
SMILES	MsrA act	VIM-2 inhibitor	PKA-R1A act	IMP-1 inh-1	PKA-R2B activ	MsrA inhibitor	IMP-1 inh-2	VIM-2 FRET inh	TEM-1 inh	VIM-2 confirm 2
O=C1Nc2cc(C(=O)NCCCN3CCOCC3)ccc2S/C1=C/c1cccc(Cl)c1	-0.2	28.9*	2.6	-2.4	3.2	0.6	-2.3	49.2*	-6.6	33.0*
COc1ccc2c(c1OC)c(=O)n1c3ccc(OC(C)C(=O)NCCN4CCOCC4)cc3c3ccnc2c31 (stereo unspecified)	-0.9	17.7*	12.4	-0.4	-2.9	0.0	-0.8	-5.5	-8.7	25.8*
CNc1nnc(-c2ccc(C)cc2)c2ccccc12	-11.5	3.0	-12.5	-2.6	-3.2	1.8	x	x	x	x
CCc1nn(CC(=O)N2CCN(CC)CC2)c(=O)c2cc3sccc3n12	-8.0	41.2*	-5.9	0.6	-14.0	0.5	-3.2	2.7	-8.2	49.8*
O=C(O)c1cccc(N2C(=O)c3cccc4c(Cl)ccc(c34)C2=O)c1	-1.4	-0.4	3.3	-3.1	4.9	0.6	x	x	x	x
O=C(N/N=C/c1ccc(OC(=O)c2ccco2)cc1)c1ccncc1	0.3	-4.1	5.3	-3.4	-0.5	0.3	x	x	x	x
C/C(=N\NC(=S)NC(C)C)c1ccc(-n2ccnc2)cc1	-3.5	77.3*	-3.7	-1.5	-10.2	1.3	-1.7	-11.5	-7.4	86.4*
Cc1cc(C)c(S(=O)(=O)Nc2cc(SCC(=O)O)c(O)c3ccccc23)cc1C	x	0.3	x	-0.8	x	x	x	x	x	x
c1ccc2c(c1)oc1c(NCCCn3ccnc3)ncnc12	-0.1	56.0*	0.1	-0.8	9.8	0.2	-4.0	-6.5	-6.8	60.4*
COc1ccc(CNC(=O)C(OC(=O)c2ccco2)c2ccccc2F)cc1 (stereo unspecified)	-2.9	-1.1	-0.6	-2.9	-8.1	-0.4	x	x	x	x
O=C(COc1ccc2c3c(c(=O)oc2c1)CCCC3)N1CCN(c2ccc(F)cc2)CC1	-3.1	5.2	-12.8	-0.8	-11.6	-0.9	x	x	x	x
Cc1c(OC(C)C(=O)NCCCN2CCOCC2)ccc2c1oc(=O)c1ccccc12 (stereo unspecified)	-2.7	19.3*	-7.1	-1.2	6.0	2.7	-3.1	1.7	-10.9	29.4*

Screens deposited in PubChem BioAssay by The Scripps Research Institute Molecular Screening Center.
